Reference: ChEMBL document CHEMBL3102799, “Glutathione-analogous peptidyl phosphorus esters as mechanism-based inhibitors of γ-glutamyl transpeptidase for probing cysteinyl-glycine binding site” (Bioorg Med Chem, 2014)
Calls of active or inactive are those of the source. The calls are words filed in the database; no cut-off is given here.

Experiments:
Escherichia coli [1] = test: Inhibition of hydrolytic activity of Escherichia coli GGT using 7-(N-gamma-glutamylamino)-4-methylcoumarin as substrate assessed as release of AMC after 10 mins by fluorescence assay
[2] = biological target: Glutathione hydrolase 1 proenzyme (Homo sapiens) (UniProt P19440); test: Inhibition of hydrolytic activity of human GGT using 7-(N-gamma-glutamylamino)-4-methylcoumarin as substrate assessed as release of AMC at 1 mM after 10 mins by fluorescence assay
Glutathione hydrolase 1 proenzyme (Homo sapiens), sequence (P19440 1-380 limits assumed): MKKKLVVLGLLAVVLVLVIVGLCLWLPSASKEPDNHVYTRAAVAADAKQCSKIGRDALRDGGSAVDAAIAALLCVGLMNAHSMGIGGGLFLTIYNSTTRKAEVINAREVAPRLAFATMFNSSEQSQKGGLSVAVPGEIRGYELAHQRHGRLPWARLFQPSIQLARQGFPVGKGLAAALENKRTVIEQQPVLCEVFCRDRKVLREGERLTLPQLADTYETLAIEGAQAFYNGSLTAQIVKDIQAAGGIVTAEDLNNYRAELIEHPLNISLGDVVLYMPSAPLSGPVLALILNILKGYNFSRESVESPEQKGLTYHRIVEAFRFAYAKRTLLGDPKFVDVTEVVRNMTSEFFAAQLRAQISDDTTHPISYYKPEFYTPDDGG
Glutathione hydrolase 1 proenzyme (Homo sapiens), sequence (P19440 381-569 limits assumed): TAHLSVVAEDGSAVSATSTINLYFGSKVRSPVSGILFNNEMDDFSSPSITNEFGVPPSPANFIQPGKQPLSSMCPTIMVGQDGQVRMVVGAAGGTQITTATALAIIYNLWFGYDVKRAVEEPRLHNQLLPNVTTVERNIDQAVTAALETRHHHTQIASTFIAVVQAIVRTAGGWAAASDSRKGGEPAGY
How it was run: (§1)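 Human GGT (HC-GTP, BSA-stabilised, used unpurified). Enzyme added to preincubated inhibitor plus 4.0 μM γ-Glu-AMC (final; Km 12.6 μM) in 100 mM sodium succinate pH 5.5, 25°C, no acceptor. AMC fluorescence (ex 350/em 440 nm) read continuously 10 min against AMC calibration; first-order fit of progress curves gives kobs; kon derived as kobs = kon[I]/(1+[S]/Km).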

[3] = biological target: Glutathione hydrolase 1 proenzyme (Homo sapiens) (UniProt P19440); test: Inhibition of hydrolytic activity of human GGT using 7-(N-gamma-glutamylamino)-4-methylcoumarin as substrate assessed as release of AMC after 10 mins by fluorescence assay; how it was run: as §1
Escherichia coli [4] = test: Inhibition of hydrolytic activity of Escherichia coli GGT using 7-(N-gamma-glutamylamino)-4-methylcoumarin as substrate assessed as release of AMC at 1 mM after 10 mins by fluorescence assay
How it was run: (§2)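 E. coli enzyme purified from periplasmic fraction of recombinant E. coli K-12 (SH642). Time-dependent inactivation, pseudo-first-order: enzyme added to preincubated inhibitor plus 0.2 μM γ-Glu-AMC (final; equals Km) in 100 mM sodium succinate pH 5.5, 25°C, no acceptor substrate. AMC release (ex 350/em 440 nm) followed continuously 10 min; progress curves fit first-order for kobs; kon from kobs = kon[I]/(1+[S]/Km).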

Escherichia coli [5] = test: Inhibition of hydrolytic activity of Escherichia coli GGT using 7-(N-gamma-glutamylamino)-4-methylcoumarin as substrate assessed as release of AMC at 1 mM by fluorescence assay; conditions: TDE = time-dependent effect; how it was run: as §2
Escherichia coli [6] = test: Binding affinity to Cys-Gly binding site of Escherichia coli GGT by ion-spray mass spectroscopy analysis
[7] = biological target: Glutathione hydrolase 1 proenzyme (Homo sapiens) (UniProt P19440); test: Irreversible inhibition of hydrolytic activity of human GGT using 7-(N-gamma-glutamylamino)-4-methylcoumarin as substrate assessed as release of AMC at 1 mM after 10 mins by fluorescence assay; how it was run: as §1
[8] = biological target: Glutathione hydrolase 1 proenzyme (Homo sapiens) (UniProt P19440); test: Ratio of acivicin to compound for hydrolytic activity of human GGT
[9] = biological target: Glutathione hydrolase 1 proenzyme (Homo sapiens) (UniProt P19440); test: Inhibition of hydrolytic activity of human GGT using 7-(N-gamma-glutamylamino)-4-methylcoumarin as substrate assessed as release of AMC by fluorescence assay; conditions: TDE = time-dependent effect; how it was run: as §1
Escherichia coli [10] = test: Inhibition of hydrolytic activity of Escherichia coli GGT using 7-(N-gamma-glutamylamino)-4-methylcoumarin as substrate assessed as release of AMC at 1.5 mM after 10 mins by fluorescence assay; how it was run: as §2

Structure (SMILES): CCCC[C@H](O[P@](=O)(CCC(N)C(=O)O)Oc1ccccc1)C(=O)NCC(=O)O (stereo partly drawn)
- K (Escherichia coli [1]): 1.7 M⁻¹ s⁻¹
- inhibition [2]: inactive

Structure (SMILES): N[C@H](C(=O)O)[C@@H]1CC(Cl)=NO1
- K (Escherichia coli [1]): 4200 M⁻¹ s⁻¹
- K [3]: 0.4 M⁻¹ s⁻¹

Structure (SMILES): CCC(OP(=O)(CCC(N)C(=O)O)Oc1ccccc1)C(=O)NCC(=O)O (mixture of isomers)
- K (Escherichia coli [1]): 80 M⁻¹ s⁻¹
- K [3]: 75 M⁻¹ s⁻¹

Structure (SMILES): CCCC[C@@H](O[P@@](=O)(CCC(N)C(=O)O)Oc1ccccc1)C(=O)NCC(=O)O (mixture of isomers)
- inhibition [2]: inactive
- inhibition (Escherichia coli [4]): inactive

Structure (SMILES): CCCC[C@@H](O[P@](=O)(CCC(N)C(=O)O)Oc1ccccc1)C(=O)NCC(=O)O (mixture of isomers)
- K (Escherichia coli [1]): 1.3 M⁻¹ s⁻¹
- inhibition [2]: inactive

Structure (SMILES): CCCC[C@H](O[P@@](=O)(CCC(N)C(=O)O)Oc1ccccc1)C(=O)NCC(=O)O (mixture of isomers)
- K (Escherichia coli [1]): 50.7 M⁻¹ s⁻¹
- K [3]: 63.2 M⁻¹ s⁻¹
- inhibition (Escherichia coli [5]): tde

Structure (SMILES): CCCC[C@H](O[P@@](=O)(CCC(N)C(=O)O)Oc1ccccc1)C(=O)OC (mixture of isomers)
- K (Escherichia coli [1]): 8.83 M⁻¹ s⁻¹
- inhibition [2]: inactive
- inhibition (Escherichia coli [5]): tde

Structure (SMILES): CC[C@H](O[P@@](=O)(CCC(N)C(=O)O)Oc1ccccc1)C(=O)NCC(=O)O (mixture of isomers)
- Activity (Escherichia coli [6]): Active
- K (Escherichia coli [1]): 109 M⁻¹ s⁻¹
- K [3]: 145 M⁻¹ s⁻¹
- inhibition [7]: Active
- inhibition (Escherichia coli [5]): tde
- Ratio [8]: > 360

Structure (SMILES): CC[C@H](O[P@](=O)(CCC(N)C(=O)O)OC)C(=O)NCC(=O)O (mixture of isomers)
- inhibition [2]: inactive
- inhibition (Escherichia coli [4]): inactive

Structure (SMILES): NC(CCP(=O)(OCC(=O)NCC(=O)O)Oc1ccccc1)C(=O)O (mixture of isomers)
- K (Escherichia coli [1]): 80.6 M⁻¹ s⁻¹
- K [3]: 44.5 M⁻¹ s⁻¹

Structure (SMILES): NC(CC[P@@](=O)(Oc1ccccc1)O[C@@H](CCl)C(=O)NCC(=O)O)C(=O)O (mixture of isomers)
- K (Escherichia coli [1]): 188 M⁻¹ s⁻¹
- K [3]: 40.3 M⁻¹ s⁻¹
- inhibition (Escherichia coli [5]): tde

Structure (SMILES): NC(CC[P@@](=O)(Oc1ccccc1)O[C@@H](CI)C(=O)NCC(=O)O)C(=O)O (mixture of isomers)
- K (Escherichia coli [1]): 98.4 M⁻¹ s⁻¹
- K [3]: 43.6 M⁻¹ s⁻¹
- inhibition (Escherichia coli [5]): tde

Structure (SMILES): NC(CC[P@@](=O)(Oc1ccccc1)O[C@@H](Cc1ccccc1)C(=O)NCC(=O)O)C(=O)O (mixture of isomers)
- K (Escherichia coli [1]): 389 M⁻¹ s⁻¹
- K [3]: 4.44 M⁻¹ s⁻¹
- inhibition (Escherichia coli [5]): tde

Structure (SMILES): N[C@@H](CCP(=O)(CCC(=O)NCC(=O)O)Oc1ccccc1)C(=O)O (mixture of isomers)
- K [3]: 1.35 M⁻¹ s⁻¹
- inhibition [9]: tde
- inhibition (Escherichia coli [10]): inactive
